Measured values as given in ChEMBL document CHEMBL1148177, “Starfish saponins, Part 50. Steroidal glycosides from the Okinawan starfish Nardoa tuberculata” (1993).
Activity calls are given as the source filed them. The calls are words filed in the database; no cut-off is given here.

Columns and labels:
[1] = system: Sphaerechinus granularis; assay: Inhibition of sea urchin egg fertilization after 10 mins; type: functional
Method in brief: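 Sphaerechinus granularis eggs, each experiment using eggs from a single female, about 50,000 eggs/ml. Eggs were treated 10 min with compound in MeOH-H2O (20:80), diluted five-fold with filtered sea water and fertilized. Controls were handled the same way. Cleavage was checked by light microscopy in vivo at 10 min and 2 h. Values are given as LD50 (M).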

[2] = system: Cladosporium cucumerinum; assay: Antifungal activity against Cladosporium cucumerinum; type: functional
Method in brief: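 Direct bioautography on TLC: samples spotted on TLC plates, then sprayed with a suspension of Cladosporium cucumerinum. Activity is recorded as the minimum inhibition dose in μg spotted.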

[3] = system: Sphaerechinus granularis; assay: Inhibition of sea urchin egg fertilization at <10 uM after 10 mins

SMILES | LD50 [1] | MIC [2] [µg] | Activity [3]
CC(C)[C@@H](O)CC[C@@H](C)[C@H]1C[C@@H](O)[C@@H]2[C@]1(C)CC[C@@H]1[C@@]3(C)CC[C@H](O)[C@H](O)[C@@H]3[C@@H](O)C[C@]12O | 1 ×10⁻⁶ M |  | 
CO[C@H]1[C@H](O[C@H]2[C@H](OCC[C@@H](CC[C@@H](C)[C@H]3[C@@H](O)[C@@H](O)[C@@H]4[C@]3(C)CC[C@@H]3[C@@]5(C)CC[C@H](O)[C@H](O)[C@@H]5[C@@H](O)C[C@]34O)C(C)C)OC[C@@H](O)[C@@H]2O)OC[C@@H](O)[C@@H]1O [HALITYLOSIDE A] | 1 ×10⁻⁵ M | 40 | 
CO[C@H]1[C@H](O[C@H]2[C@H](O[C@@H](CC[C@@H](C)[C@H]3C[C@@H](O)[C@@H]4[C@]3(C)CC[C@@H]3[C@@]5(C)CC[C@H](O)C[C@@H]5[C@H](O)C[C@]34O)C(C)C)O[C@@H](CO)[C@@H]2O)OC[C@@H](OC)[C@@H]1O [HALITYLOSIDE F] | 1 ×10⁻⁶ M | 5 | 
CO[C@H]1[C@H](O[C@H]2[C@H](O[C@@H](CC[C@@H](C)[C@H]3C[C@@H](O)[C@@H]4[C@]3(C)CC[C@@H]3[C@@]5(C)CC[C@H](O)C[C@@H]5[C@@H](O)C[C@]34O)C(C)C)O[C@@H](CO)[C@@H]2O)OC[C@@H](OC)[C@@H]1O [HALITYLOSIDE E] | 1 ×10⁻⁷ M | 10 | 
CC(C)[C@@H](O)CC[C@@H](C)[C@H]1C[C@@H](O)[C@@H]2[C@]1(C)CC[C@@H]1[C@@]3(C)CC[C@H](O)C[C@@H]3[C@@H](O)C[C@]12O |  | 3 | inactive
CO[C@H]1[C@H](O[C@H]2[C@H](OCC[C@@H](CC[C@@H](C)[C@H]3[C@@H](O)[C@@H](O)[C@@H]4[C@]3(C)CC[C@@H]3[C@@]5(C)CC[C@H](O)C[C@@H]5[C@@H](O)C[C@]34O)C(C)C)OC[C@@H](O)[C@@H]2O)OC[C@@H](O)[C@@H]1O [HALITYLOSIDE B] | 1 ×10⁻⁵ M |  | 
CO[C@H]1[C@H](O[C@H]2[C@H](O[C@@H](CC[C@@H](C)[C@H]3C[C@@H](O)[C@@H]4[C@]3(C)CC[C@@H]3[C@@]5(C)CC[C@H](O)[C@H](O)[C@@H]5[C@@H](O)C[C@]34O)C(C)C)O[C@@H](CO)[C@@H]2O)OC[C@@H](OC)[C@@H]1O [HALITYLOSIDE D] | 1 ×10⁻⁶ M |  | 
